Measured values as given in ChEMBL document CHEMBL4346670, “Discovery of Novel Janus Kinase (JAK) and Histone Deacetylase (HDAC) Dual Inhibitors for the Treatment of Hematological Malignancies” (J Med Chem, 2019).

Experiments:
[1] = target: Serine/threonine-protein kinase DCLK1 (Homo sapiens) (UniProt O15075); experiment: Inhibition of recombinant human DCAMKL1 at 200 nM using CREBtide as substrate measured after 60 mins by LANCE method relative to control
Summary of the method: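 Single-concentration screen within an 85-kinase panel run by a contract lab, with each compound tested at 20 nM and 200 nM. Human recombinant enzymes were used. Activity was quantified as phosphorylation of a peptide substrate read by LANCE time-resolved detection, and inhibition was expressed relative to control, using the same format as the JAK assay.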

[2] = target: Vascular endothelial growth factor receptor 3 (Homo sapiens) (UniProt P35916); experiment: Inhibition of recombinant human FLT4 at 20 nM using Ulight-CAGAGAIETDKEYYTVKD as substrate measured after 90 mins by LANCE method relative to control
Summary of the method: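 Part of an 85-kinase selectivity panel run by a contract lab. The test compound was screened at 20 nM and 200 nM against human recombinant kinases. Activity was quantified as phosphorylation of a ULight-labelled peptide substrate, read by LANCE detection. Percent inhibition was taken relative to control. The method is the same one used for JAKs.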

[3] = target: Hepatocyte growth factor receptor (Homo sapiens) (UniProt P08581); experiment: Inhibition of recombinant human c-MET at 200 nM using Ulight-CAGAGAIETDKEYYTVKD as substrate measured after 60 mins by LANCE method relative to control
Sequence of Hepatocyte growth factor receptor (Homo sapiens) (P08581 whole entry): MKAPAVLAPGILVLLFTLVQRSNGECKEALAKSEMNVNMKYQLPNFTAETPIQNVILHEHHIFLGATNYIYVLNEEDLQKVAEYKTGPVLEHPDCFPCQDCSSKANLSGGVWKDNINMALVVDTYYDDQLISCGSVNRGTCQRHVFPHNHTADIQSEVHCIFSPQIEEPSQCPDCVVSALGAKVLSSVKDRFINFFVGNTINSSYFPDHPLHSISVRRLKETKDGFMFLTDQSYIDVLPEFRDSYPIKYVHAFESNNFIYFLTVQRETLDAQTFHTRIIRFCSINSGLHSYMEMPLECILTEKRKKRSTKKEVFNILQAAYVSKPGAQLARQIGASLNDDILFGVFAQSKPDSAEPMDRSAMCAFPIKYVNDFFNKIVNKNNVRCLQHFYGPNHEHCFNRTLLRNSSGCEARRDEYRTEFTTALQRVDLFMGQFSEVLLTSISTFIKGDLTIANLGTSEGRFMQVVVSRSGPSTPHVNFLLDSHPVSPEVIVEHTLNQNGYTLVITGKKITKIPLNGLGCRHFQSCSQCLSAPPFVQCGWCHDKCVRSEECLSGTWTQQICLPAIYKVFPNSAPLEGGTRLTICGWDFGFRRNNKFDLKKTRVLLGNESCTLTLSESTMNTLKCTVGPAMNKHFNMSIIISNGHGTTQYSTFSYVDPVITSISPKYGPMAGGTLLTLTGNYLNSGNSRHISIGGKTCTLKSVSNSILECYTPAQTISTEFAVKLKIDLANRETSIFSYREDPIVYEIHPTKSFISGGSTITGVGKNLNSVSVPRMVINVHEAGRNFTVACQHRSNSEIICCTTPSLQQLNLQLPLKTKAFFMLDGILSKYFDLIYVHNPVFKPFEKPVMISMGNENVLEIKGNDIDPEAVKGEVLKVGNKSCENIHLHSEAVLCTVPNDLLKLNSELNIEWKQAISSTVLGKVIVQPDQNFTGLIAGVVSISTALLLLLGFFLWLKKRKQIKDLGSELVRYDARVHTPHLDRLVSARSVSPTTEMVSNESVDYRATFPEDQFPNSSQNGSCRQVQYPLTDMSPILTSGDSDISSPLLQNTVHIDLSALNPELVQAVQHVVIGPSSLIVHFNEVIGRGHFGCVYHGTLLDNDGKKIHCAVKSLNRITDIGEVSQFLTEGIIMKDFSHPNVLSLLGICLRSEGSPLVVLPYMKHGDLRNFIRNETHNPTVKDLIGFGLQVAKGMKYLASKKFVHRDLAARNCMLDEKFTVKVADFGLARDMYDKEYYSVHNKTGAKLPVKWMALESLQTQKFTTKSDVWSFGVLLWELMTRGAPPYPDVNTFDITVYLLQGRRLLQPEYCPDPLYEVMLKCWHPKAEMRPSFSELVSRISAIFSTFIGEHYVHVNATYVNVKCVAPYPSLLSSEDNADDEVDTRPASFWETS

Sequence of Vascular endothelial growth factor receptor 3 (Homo sapiens) (P35916 whole entry): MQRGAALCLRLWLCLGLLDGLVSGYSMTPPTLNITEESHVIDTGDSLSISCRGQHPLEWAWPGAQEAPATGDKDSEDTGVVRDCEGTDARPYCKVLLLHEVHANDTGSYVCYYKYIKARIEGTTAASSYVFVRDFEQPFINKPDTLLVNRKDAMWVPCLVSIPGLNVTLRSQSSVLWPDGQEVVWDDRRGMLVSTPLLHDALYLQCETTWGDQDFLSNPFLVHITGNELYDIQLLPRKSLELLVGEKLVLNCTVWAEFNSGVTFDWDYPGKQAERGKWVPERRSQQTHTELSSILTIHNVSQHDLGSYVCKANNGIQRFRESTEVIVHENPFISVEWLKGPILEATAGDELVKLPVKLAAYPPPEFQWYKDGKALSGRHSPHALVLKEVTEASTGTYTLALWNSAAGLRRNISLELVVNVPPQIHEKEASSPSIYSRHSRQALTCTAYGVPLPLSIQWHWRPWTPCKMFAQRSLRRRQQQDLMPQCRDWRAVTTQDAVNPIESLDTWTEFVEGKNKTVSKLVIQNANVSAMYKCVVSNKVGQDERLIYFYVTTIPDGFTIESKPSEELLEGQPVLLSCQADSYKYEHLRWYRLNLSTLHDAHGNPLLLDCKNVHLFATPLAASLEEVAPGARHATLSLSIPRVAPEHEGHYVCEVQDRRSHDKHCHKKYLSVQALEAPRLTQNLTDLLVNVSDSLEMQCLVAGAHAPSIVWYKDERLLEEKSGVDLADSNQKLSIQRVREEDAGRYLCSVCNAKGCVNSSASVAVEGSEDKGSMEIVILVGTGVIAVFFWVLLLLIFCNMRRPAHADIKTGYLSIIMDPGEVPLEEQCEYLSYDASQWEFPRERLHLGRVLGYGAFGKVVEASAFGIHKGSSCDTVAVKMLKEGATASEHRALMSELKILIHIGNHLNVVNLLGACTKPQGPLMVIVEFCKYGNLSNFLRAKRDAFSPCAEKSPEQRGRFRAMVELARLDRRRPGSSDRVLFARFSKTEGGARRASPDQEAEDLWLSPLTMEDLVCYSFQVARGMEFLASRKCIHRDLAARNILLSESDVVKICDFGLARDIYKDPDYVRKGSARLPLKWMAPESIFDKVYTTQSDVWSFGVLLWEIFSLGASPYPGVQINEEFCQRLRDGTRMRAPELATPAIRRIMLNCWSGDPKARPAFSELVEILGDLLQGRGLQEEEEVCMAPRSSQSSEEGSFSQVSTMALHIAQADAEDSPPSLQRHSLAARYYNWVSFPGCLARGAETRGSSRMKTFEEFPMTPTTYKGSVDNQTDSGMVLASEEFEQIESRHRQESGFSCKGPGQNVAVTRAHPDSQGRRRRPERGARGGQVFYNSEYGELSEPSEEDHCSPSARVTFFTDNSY
Sequence of Serine/threonine-protein kinase DCLK1 (Homo sapiens) (O15075 whole entry): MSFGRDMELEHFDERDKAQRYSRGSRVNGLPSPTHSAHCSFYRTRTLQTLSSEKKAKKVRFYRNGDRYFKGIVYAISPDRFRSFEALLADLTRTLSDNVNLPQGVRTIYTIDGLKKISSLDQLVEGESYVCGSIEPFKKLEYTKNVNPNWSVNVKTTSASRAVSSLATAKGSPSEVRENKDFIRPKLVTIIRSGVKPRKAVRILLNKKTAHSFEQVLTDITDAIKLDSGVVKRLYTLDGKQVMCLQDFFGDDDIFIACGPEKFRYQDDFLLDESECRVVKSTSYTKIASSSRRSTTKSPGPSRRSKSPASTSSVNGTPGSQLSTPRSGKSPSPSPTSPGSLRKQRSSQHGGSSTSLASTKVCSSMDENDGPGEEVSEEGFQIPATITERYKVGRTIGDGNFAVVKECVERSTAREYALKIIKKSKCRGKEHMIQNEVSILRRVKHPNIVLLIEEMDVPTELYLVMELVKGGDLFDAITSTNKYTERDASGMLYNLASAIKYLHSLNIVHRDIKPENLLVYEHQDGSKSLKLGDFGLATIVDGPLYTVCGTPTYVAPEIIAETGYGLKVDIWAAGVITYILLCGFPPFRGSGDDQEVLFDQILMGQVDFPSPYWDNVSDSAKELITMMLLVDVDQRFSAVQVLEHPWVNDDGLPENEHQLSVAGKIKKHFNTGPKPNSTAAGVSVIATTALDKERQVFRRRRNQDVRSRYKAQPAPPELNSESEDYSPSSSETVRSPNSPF

inhibition [1]: 9%
inhibition [2]: 38%
inhibition [3]: 37%
SMILES: O=C(CCCCCn1cc(Nc2ncc(Cl)c(Nc3ccc(Cl)cc3)n2)cn1)NO
